The source made the active and inactive calls. No cut-off for these calls is given here.
Experiments:
[1] = test system: THP-1; assay: Inhibition of LPS-induced TNFalpha production in human THP1 cells; format: functional, cell-based
How it was run: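 LPS-stimulated TNFα release from THP-1 cells; IC50 values are means of 2–4 experiments, SD for n > 2 typically ±50% of the value.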

[2] = test system: Blood; assay: Inhibition of LPS-induced TNFalpha production in human whole blood; format: functional, tissue-based
How it was run: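 LPS-stimulated TNFα production in whole blood from human donors; IC50 reported as geometric mean of 4–12 donor experiments, SD typically ±50% of the value.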

[3] = biological target: T1, Mitogen-activated protein kinase 14 (Homo sapiens, UniProt Q16539)
[4] = biological target: T1, Mitogen-activated protein kinase 14; assay: Binding affinity to p38alpha assessed as inhibition of ATF2 phosphorylation preincubated for 4 hrs
[5] = biological target: Ribosomal protein S6 kinase alpha-3 (Homo sapiens) (UniProt P51812); assay: Inhibition of MAPKAPK1B at => […] ug/mL
[6] = biological target: Tyrosine-protein kinase Lyn (Homo sapiens, UniProt P07948); assay: Inhibition of Lyn
[7] = biological target: Ribosomal protein S6 kinase beta-1 (Homo sapiens) (UniProt P23443); assay: Inhibition of S6K1 at => 3 ug/mL
[8] = biological target: 3-phosphoinositide-dependent protein kinase 1 (Homo sapiens) (UniProt O15530); assay: Inhibition of PDK1 at => 3 ug/mL
[9] = test system: Mus musculus; assay: Inhibition of LPS-induced endotoxemia in mouse assessed as inhibition of TNFalpha production at 3 mg/kg, po; format: functional
How it was run: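 Mouse LPS-induced endotoxemia model; compound given orally at 3 mg/kg, and TNFα production is measured and expressed as percent inhibition.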

[10] = biological target: Mitogen-activated protein kinase 8 (Homo sapiens) (UniProt P45983); assay: Inhibition of […] at => 3 ug/mL
[11] = biological target: Glycogen synthase kinase-3 beta (Homo sapiens) (UniProt P49841); assay: Inhibition of GSK3-beta at => 3 ug/mL
[12] = Inhibition of VEGFR
[13] = biological target: Cyclin-dependent kinase 1 (Homo sapiens) (UniProt P06493); assay: Inhibition of CDK1 at => 3 ug/mL
[14] = biological target: Insulin-like growth factor 1 receptor (Homo sapiens) (UniProt P08069); assay: Inhibition of IGF1R at => 3 ug/mL
[15] = biological target: Mitogen-activated protein kinase 9 (Homo sapiens, UniProt P45984); assay: Inhibition of JNK2alpha2 by exchange curve binding kinetic analysis
[16] = biological target: Tyrosine-protein kinase ABL1 (Homo sapiens, UniProt P00519); assay: Inhibition of Abl
[17] = biological target: Dual specificity mitogen-activated protein kinase kinase 1 (Homo sapiens) (UniProt Q02750); assay: Inhibition of MKK1 at => 3 ug/mL
[18] = biological target: Ephrin type-A receptor 3 (Homo sapiens, UniProt P29320); assay: Inhibition of HEK
[19] = biological target: Ribosomal protein S6 kinase alpha-3 (Homo sapiens) (UniProt P51812); assay: Inhibition of RSK2 at => 3 ug/mL
[20] = biological target: Casein kinase I isoform alpha (Homo sapiens) (UniProt P48729); assay: Inhibition of CK1 at => 3 ug/mL
[21] = Inhibition of PKA at => […] ug/mL
[22] = biological target: Ephrin type-A receptor 2 (Homo sapiens, UniProt P29317); assay: Inhibition of ECK
[23] = Inhibition of CK2 at => 3 ug/mL
[24] = biological target: Epidermal growth factor receptor (Homo sapiens, UniProt P00533); assay: Inhibition of EGFR
[25] = biological target: Hepatocyte growth factor receptor (Homo sapiens) (UniProt P08581); assay: Inhibition of HGFR at => 3 ug/mL
[26] = biological target: Tyrosine-protein kinase BTK (Homo sapiens) (UniProt Q06187); assay: Inhibition of BTK at => 3 ug/mL
[27] = biological target: Tyrosine-protein kinase JAK3 (Homo sapiens) (UniProt P52333); assay: Inhibition of JAK3 at => 3 ug/mL
[28] = biological target: MAP kinase-activated protein kinase 2 (Homo sapiens) (UniProt P49137); assay: Inhibition of MAPKAPK2 at => […] ug/mL
[29] = biological target: MAP kinase-activated protein kinase 5 (Homo sapiens) (UniProt Q8IW41); assay: Inhibition of PRAK at => 3 ug/mL
[30] = biological target: Tyrosine-protein kinase SYK (Homo sapiens) (UniProt P43405); assay: Inhibition of SYK at => 3 ug/mL
[31] = biological target: Mitogen-activated protein kinase kinase kinase 14 (Homo sapiens) (UniProt Q99558); assay: Inhibition of NIK at => 3 ug/mL
[32] = biological target: Tyrosine-protein kinase CSK (Homo sapiens) (UniProt P41240); assay: Inhibition of CSK at 3 uM
[33] = Inhibition of PI3K at => 3 ug/mL
[34] = Inhibition of ERK at => 3 ug/mL
[35] = Inhibition of PHK1 at => 3 ug/mL
[36] = Inhibition of pp60src
[37] = biological target: Tyrosine-protein kinase TXK (Homo sapiens) (UniProt P42681); assay: Inhibition of TXK at => 3 ug/mL
[38] = biological target: Focal adhesion kinase 1 (Homo sapiens) (UniProt Q05397); assay: Inhibition of PTK2 at => 3 ug/mL
[39] = biological target: RAC-alpha serine/threonine-protein kinase (Homo sapiens, UniProt P31749); assay: Inhibition of PKBalpha/Akt1
[40] = biological target: RAF proto-oncogene serine/threonine-protein kinase (Homo sapiens, UniProt P04049); assay: Inhibition of craf
[41] = biological target: Insulin receptor (Homo sapiens) (UniProt P06213); assay: Inhibition of IR at => 3 ug/mL
[42] = biological target: Serine/threonine-protein kinase B-raf (Homo sapiens, UniProt P15056); assay: Inhibition of bRaf
[43] = biological target: Serine/threonine-protein kinase Sgk1 (Homo sapiens) (UniProt O00141); assay: Inhibition of SGK at => 3 ug/mL
[44] = Inhibition of IKK at => 3 ug/mL
[45] = biological target: Protein kinase C alpha type (Homo sapiens) (UniProt P17252); assay: Inhibition of PKCalpha at => 3 ug/mL
[46] = biological target: Rho-associated protein kinase 2 (Homo sapiens) (UniProt O75116); assay: Inhibition of ROCK2 at => 3 ug/mL
[47] = biological target: Dual specificity tyrosine-phosphorylation-regulated kinase 1A (Homo sapiens) (UniProt Q13627); assay: Inhibition of DYRK1A at => 3 ug/mL
[48] = Inhibition of FGFR
[49] = biological target: Tyrosine-protein kinase Lck (Homo sapiens) (UniProt P06239); assay: Inhibition of LCK at => 3 ug/mL
[50] = Aqueous solubility at pH 7.4; format: physicochemical
[51] = biological target: T1, Mitogen-activated protein kinase 14; assay: Binding affinity to p38alpha by exchange curve binding kinetic analysis
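Throughout, for Tm: thermal denaturation measurement of the p38alpha–inhibitor complex, reporting its melting point as a readout of binding.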

T1 sequence (Q16539 whole entry): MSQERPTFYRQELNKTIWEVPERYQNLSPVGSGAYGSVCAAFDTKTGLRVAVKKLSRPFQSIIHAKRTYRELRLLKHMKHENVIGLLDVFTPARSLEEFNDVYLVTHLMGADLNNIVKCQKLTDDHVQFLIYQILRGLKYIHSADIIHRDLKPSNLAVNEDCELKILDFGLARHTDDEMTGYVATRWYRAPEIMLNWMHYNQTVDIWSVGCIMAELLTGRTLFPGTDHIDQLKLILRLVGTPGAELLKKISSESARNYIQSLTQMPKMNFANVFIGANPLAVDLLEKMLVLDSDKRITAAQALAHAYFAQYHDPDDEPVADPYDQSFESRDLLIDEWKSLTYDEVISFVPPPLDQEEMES
Ribosomal protein S6 kinase alpha-3 (Homo sapiens), sequence (P51812 whole entry, canonical isoform): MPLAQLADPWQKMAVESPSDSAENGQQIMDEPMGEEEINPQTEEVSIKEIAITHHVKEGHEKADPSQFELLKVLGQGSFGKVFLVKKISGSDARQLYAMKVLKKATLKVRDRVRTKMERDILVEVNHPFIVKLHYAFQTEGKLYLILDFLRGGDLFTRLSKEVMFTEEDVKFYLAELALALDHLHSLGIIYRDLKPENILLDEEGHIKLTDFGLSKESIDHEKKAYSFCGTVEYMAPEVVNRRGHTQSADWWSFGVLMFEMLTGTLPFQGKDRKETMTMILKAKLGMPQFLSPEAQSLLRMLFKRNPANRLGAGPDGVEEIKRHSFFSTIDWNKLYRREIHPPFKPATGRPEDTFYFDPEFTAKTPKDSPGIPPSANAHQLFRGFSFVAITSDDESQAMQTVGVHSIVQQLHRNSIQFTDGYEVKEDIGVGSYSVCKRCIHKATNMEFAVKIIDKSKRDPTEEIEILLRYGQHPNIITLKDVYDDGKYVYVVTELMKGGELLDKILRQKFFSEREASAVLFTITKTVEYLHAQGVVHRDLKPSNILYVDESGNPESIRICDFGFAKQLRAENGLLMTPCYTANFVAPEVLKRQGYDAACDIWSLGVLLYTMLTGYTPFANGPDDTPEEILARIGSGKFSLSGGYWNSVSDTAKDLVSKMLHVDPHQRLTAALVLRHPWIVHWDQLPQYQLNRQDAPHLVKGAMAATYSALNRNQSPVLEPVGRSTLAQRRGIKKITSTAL
Dual specificity mitogen-activated protein kinase kinase 1 (Homo sapiens), sequence (Q02750 whole entry): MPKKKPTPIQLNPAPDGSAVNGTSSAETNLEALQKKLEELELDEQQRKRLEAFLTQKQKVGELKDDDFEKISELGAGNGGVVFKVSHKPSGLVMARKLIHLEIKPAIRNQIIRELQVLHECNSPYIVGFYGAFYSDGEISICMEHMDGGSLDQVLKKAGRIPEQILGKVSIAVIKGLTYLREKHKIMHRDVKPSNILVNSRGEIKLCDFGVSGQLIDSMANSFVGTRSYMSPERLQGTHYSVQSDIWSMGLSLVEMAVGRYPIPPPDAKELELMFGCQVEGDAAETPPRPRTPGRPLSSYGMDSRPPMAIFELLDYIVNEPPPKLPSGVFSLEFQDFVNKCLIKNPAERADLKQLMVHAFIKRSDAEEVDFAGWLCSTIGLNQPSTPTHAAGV
Cyclin-dependent kinase 1 (Homo sapiens), sequence (P06493 whole entry, looked up): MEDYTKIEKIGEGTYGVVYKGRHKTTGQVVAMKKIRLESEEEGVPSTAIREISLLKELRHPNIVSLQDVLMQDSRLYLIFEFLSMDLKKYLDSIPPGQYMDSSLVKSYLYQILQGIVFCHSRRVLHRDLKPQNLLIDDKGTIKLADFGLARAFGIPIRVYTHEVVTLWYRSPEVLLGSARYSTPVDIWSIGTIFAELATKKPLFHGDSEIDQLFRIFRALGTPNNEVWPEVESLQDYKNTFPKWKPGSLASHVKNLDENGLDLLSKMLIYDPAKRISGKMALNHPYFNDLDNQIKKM
Ribosomal protein S6 kinase beta-1 (Homo sapiens), sequence (P23443 whole entry, looked up): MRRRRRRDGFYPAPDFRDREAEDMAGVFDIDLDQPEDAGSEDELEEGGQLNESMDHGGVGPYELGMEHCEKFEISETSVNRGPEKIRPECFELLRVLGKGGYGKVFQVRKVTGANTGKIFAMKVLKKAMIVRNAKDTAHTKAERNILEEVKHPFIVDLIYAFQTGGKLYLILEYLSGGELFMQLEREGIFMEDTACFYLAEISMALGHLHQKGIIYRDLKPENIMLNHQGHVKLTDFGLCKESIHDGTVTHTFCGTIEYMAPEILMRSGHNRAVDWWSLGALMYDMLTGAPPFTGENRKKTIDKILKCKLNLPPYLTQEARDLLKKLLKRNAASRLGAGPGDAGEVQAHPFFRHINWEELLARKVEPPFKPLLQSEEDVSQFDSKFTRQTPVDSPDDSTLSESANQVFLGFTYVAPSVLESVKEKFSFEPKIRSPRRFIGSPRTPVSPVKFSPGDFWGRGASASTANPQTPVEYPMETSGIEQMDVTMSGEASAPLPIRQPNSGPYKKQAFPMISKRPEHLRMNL
Serine/threonine-protein kinase B-raf, sequence (P15056 whole entry): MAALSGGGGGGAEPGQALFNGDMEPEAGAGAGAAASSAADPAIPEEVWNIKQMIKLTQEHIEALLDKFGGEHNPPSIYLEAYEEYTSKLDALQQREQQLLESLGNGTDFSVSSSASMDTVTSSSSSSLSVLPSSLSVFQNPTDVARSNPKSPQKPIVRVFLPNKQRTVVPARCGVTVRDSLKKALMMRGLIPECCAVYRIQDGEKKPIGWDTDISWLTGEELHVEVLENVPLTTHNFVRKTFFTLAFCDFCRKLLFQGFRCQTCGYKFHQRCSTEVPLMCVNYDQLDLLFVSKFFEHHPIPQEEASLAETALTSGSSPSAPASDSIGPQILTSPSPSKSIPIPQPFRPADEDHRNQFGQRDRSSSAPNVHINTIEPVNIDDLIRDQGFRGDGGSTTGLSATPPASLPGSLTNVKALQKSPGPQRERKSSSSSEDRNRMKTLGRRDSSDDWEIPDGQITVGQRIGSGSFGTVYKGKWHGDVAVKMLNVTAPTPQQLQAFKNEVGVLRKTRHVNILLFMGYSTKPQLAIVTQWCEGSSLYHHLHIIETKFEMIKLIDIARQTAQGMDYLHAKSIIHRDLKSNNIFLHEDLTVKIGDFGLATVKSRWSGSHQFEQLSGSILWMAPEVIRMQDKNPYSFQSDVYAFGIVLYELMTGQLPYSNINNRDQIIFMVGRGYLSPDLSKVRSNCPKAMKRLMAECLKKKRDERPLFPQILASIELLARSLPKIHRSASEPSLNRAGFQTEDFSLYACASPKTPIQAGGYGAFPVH
Rho-associated protein kinase 2 (Homo sapiens), sequence (O75116 whole entry, looked up): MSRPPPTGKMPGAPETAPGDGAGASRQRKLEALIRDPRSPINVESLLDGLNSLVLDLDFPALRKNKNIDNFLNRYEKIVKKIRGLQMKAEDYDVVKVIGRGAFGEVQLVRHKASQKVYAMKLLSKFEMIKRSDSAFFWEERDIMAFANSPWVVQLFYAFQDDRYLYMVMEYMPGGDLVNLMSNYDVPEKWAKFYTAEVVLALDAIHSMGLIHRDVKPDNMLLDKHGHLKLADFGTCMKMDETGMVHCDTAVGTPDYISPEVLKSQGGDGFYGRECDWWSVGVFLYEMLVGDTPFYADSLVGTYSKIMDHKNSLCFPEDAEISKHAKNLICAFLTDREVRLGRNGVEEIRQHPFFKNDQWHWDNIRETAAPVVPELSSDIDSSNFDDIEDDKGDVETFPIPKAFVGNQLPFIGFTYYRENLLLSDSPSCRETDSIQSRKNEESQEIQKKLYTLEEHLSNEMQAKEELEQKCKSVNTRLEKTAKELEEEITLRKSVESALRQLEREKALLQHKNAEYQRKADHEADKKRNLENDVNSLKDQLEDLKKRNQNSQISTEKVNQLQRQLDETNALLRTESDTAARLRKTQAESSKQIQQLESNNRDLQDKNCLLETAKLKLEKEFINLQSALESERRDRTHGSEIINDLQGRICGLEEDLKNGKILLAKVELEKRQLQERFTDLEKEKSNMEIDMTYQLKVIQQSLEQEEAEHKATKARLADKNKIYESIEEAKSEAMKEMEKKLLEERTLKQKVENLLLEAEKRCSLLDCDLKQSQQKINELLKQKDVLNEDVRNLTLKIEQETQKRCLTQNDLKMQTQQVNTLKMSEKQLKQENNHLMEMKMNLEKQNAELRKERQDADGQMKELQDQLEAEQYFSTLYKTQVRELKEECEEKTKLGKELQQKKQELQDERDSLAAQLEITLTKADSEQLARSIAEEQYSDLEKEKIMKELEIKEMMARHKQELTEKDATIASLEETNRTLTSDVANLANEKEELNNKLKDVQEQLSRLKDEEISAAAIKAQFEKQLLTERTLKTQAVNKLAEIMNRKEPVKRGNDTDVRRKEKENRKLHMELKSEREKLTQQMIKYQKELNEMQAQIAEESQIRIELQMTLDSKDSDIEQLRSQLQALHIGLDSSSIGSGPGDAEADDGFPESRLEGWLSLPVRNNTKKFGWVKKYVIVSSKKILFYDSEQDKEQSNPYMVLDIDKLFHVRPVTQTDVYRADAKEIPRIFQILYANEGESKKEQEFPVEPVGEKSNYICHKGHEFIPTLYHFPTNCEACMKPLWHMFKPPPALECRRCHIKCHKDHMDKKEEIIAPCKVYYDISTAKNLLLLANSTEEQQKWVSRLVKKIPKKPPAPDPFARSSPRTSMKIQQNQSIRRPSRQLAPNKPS
Glycogen synthase kinase-3 beta (Homo sapiens), sequence (P49841 whole entry, looked up): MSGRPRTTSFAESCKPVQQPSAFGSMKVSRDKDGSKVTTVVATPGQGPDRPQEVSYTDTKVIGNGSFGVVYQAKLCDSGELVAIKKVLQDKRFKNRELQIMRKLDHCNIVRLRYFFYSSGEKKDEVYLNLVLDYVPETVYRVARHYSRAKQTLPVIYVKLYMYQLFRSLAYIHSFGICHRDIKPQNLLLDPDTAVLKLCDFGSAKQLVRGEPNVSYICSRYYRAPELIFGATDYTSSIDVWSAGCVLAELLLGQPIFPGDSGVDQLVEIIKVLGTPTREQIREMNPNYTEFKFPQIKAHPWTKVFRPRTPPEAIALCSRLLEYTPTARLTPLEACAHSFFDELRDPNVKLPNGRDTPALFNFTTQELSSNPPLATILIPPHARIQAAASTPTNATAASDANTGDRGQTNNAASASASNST

For `CNC(=O)c1cc(C(C)(C)C)cc(NC(=O)Nc2ccc(-c3ccc(CN4CCOCC4)nc3)c3ccccc23)c1OC`, the IC50 [1] was 10 nM, the IC50 [2] was 97 nM and the Tm [3] was 65.6 °C.

For `CCc1ccc(C(C)(C)C)cc1NC(=O)Nc1ccc(-c2ccc(CN3CCOCC3)nc2)c2ccccc12`, the IC50 [1] was 8.8 nM, the IC50 [2] was 700 nM and the Tm [3] was 53.9 °C.

`COc1ccc(C(C)(C)C)cc1NC(=O)Nc1cccc2ccccc12` gave an IC50 [4] of 3900 nM and a Tm [3] of 50.3 °C.

Molecule `COc1c(NC(C)=O)cc(C(C)(C)C)cc1NC(=O)Nc1ccc(-c2ccc(CN3CCOCC3)nc2)c2ccccc12` has an IC50 [1] of 9 nM, an IC50 [2] of 35 nM and a Tm [3] of 63.6 °C.

`COc1ccc(C(C)(C)C)cc1NC(=O)c1cc2ccccc2o1` gave an IC50 [4] greater than 10000 nM and a Tm [3] of 46.2 °C.

`COc1c(NC(N)=O)cc(C(C)(C)C)cc1NC(=O)Nc1ccc(-c2ccc(CN3CCOCC3)nc2)c2ccccc12` gave an IC50 [1] of 12 nM, an IC50 [2] of 110 nM and a Tm [3] of 56.7 °C.

Molecule `COc1c(NC(=O)Nc2ccc(-c3ccc(CN4CCOCC4)nc3)c3ccccc23)cc(C(C)(C)C)cc1N(C)C(C)=O` has an IC50 [1] of 15 nM, an IC50 [2] of 120 nM and a Tm [3] of 64.9 °C.

For `COc1c(NC(=O)Nc2ccc(-c3ccc(CN4CCOCC4)nc3)c3ccccc23)cc(C(C)(C)C)cc1NS(C)(=O)=O`, the Activity [5] was “inactive”, the IC50 [6] was 2400 nM and the Activity [7] was “inactive”. The Activity [8] was “inactive”, the inhibition in vivo at 3 mg/kg [9] was 57% and the Activity [10] was “inactive”. The Activity [11] was “inactive”, the IC50 [12] was 3000 nM and the Activity [13] was “inactive”. The Activity [14] was “inactive”, the IC50 [15] was 3 nM and the IC50 [16] was 480 nM. The Activity [17] was “inactive”, the IC50 [18] was 3200 nM and the Activity [19] was “inactive”. For the same molecule, the Activity [20] was “inactive”, the Activity [21] was “inactive” and the IC50 [22] was 5200 nM. The Activity [23] was “inactive”, the IC50 [24] was 5400 nM and the Activity [25] was “inactive”. The IC50 [1] was 10 nM, the Activity [26] was “inactive” and the Activity [27] was “inactive”. For the same molecule, the Activity [28] was “inactive”, the Activity [29] was “inactive” and the Activity [30] was “inactive”. For the same molecule, the Activity [31] was “inactive”, the inhibition [32] was 62% and the Activity [33] was “inactive”. For the same molecule, the IC50 [2] was 46 nM, the Activity [34] was “inactive” and the Activity [35] was “inactive”. The IC50 [36] was 8200 nM, the Activity [37] was “inactive” and the Activity [38] was “inactive”. For the same molecule, the IC50 [39] was 6400 nM, the IC50 [40] was 880 nM and the Activity [41] was “inactive”. For the same molecule, the IC50 [42] was 7200 nM, the Activity [43] was “inactive” and the Activity [44] was “inactive”. For the same molecule, the Activity [45] was “inactive”, the Activity [46] was “inactive” and the Activity [47] was “inactive”. For the same molecule, the Tm [3] was 63.3 °C, the IC50 [48] was 7700 nM and the Activity [49] was “inactive”.

For `Cn1nc(C(C)(C)C)cc1NC(=O)Nc1ccc(-c2ccc(CN3CCOCC3)nc2)c2ccccc12`, the IC50 [1] was 29 nM, the IC50 [2] was 230 nM and the Tm [3] was 57.9 °C.

Molecule `COc1ccc(C(C)(C)C)cc1NC(=O)Nc1ccc(-c2ccc(CN3CCOCC3)nc2)c2ccccc12` has an IC50 [1] of 5.5 nM, a solubility [50] of less than 0.5 µg/mL and an IC50 [2] of 140 nM. The Kd [51] was 1.8 nM and the Tm [3] was 57.9 °C.

With `COc1c(NC(=O)Nc2cccc3ccccc23)cc(C(C)(C)C)cc1NS(C)(=O)=O` the IC50 [4] was 79 nM and the Tm [3] was 56.3 °C.

Molecule `Cc1ccc(-n2nc(C(C)(C)C)cc2NC(=O)Nc2ccc(-c3ccc(CN4CCOCC4)nc3)c3ccccc23)cc1` has an IC50 [1] of 8 nM, an IC50 [2] of 220 nM and a Tm [3] of 63.6 °C.

For `COc1c(N)cc(C(C)(C)C)cc1NC(=O)Nc1ccc(-c2ccc(CN3CCOCC3)nc2)c2ccccc12`, the IC50 [1] was 5 nM, the IC50 [2] was 22 nM and the Tm [3] was 61.5 °C.
